Measured values from ChEMBL document CHEMBL1275556, “High prevalence of plasmid-mediated quinolone resistance genes qnr and aac(6')-Ib-cr in clinical isolates of Enterobacteriaceae from nine teaching hospitals in China” (2008).
In brackets after ≈: the same amount, converted by molar mass.

How the values were obtained:
Citrobacter freundii [1] = test: Antimicrobial activity against aac(6')-Ib-cr-positive Citrobacter freundii JS33 harboring GyrA T83I mutant, wild-type ParC, GyrB, qnrA and qnrB genes by agar dilution method; format: functional
Method in brief: (§1)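 MICs were determined by the CLSI agar dilution method (M7-A7) and interpreted against CLSI M100-S17 breakpoints.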

Klebsiella pneumoniae [2] = test: Antimicrobial activity against aac(6')-Ib-cr-positive Klebsiella pneumoniae SY26T harboring wild-type GyrA, ParC, GyrB and qnrB genes by agar dilution method; format: functional
Method in brief: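 Transconjugants were made by conjugating a qnr/aac(6')-Ib-cr donor with azide-resistant E. coli J53. MICs were read by CLSI agar dilution (M7-A7) and interpreted per M100-S17.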

Klebsiella pneumoniae [3] = test: Antimicrobial activity against aac(6')-Ib-cr-positive Klebsiella pneumoniae JN41 harboring GyrA S83I, ParC S80I mutant, wild-type GyrB and qnrB genes by agar dilution method; format: functional
Method in brief: (§2)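 MICs were determined on clinical isolates by CLSI agar dilution (M7-A7) and interpreted against CLSI M100-S17 breakpoints.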

Klebsiella pneumoniae [4] = test: Antimicrobial activity against aac(6')-Ib-cr-positive Klebsiella pneumoniae GZ40 harboring GyrA S83I, ParC S80I mutant, wild-type GyrB and qnrB genes by agar dilution method; format: functional; method in brief: as §1
Klebsiella pneumoniae [5] = test: Antimicrobial activity against aac(6')-Ib-cr-positive Klebsiella pneumoniae GZ40T harboring qnrB gene by agar dilution method
Citrobacter freundii [6] = test: Antimicrobial activity against aac(6')-Ib-cr-positive Citrobacter freundii JN1T by agar dilution method; format: functional; method in brief: as §1
Citrobacter freundii [7] = test: Antimicrobial activity against aac(6')-Ib-cr-positive Citrobacter freundii TJ15 harboring GyrA T83I, ParC S80I mutant, wild-type GyrB, qnrB genes by agar dilution method; format: functional; method in brief: as §1
Citrobacter freundii [8] = test: Antimicrobial activity against aac(6')-Ib-cr-positive Citrobacter freundii JN1 harboring GyrA T83I, ParC S80I mutant, wild-type GyrB and qnrA genes by agar dilution method; format: functional; method in brief: as §1
Citrobacter freundii [9] = test: Antimicrobial activity against aac(6')-Ib-cr-positive Citrobacter freundii JS33T harboring qnrA gene by agar dilution method; format: functional; method in brief: as §1
Klebsiella pneumoniae [10] = test: Antimicrobial activity against aac(6')-Ib-cr-negative Klebsiella pneumoniae SY22 harboring GyrA S83I, ParC S80I mutant, wild-type GyrB and qnrS genes by agar dilution method; format: functional; method in brief: as §1
Klebsiella pneumoniae [11] = test: Antimicrobial activity against aac(6')-Ib-cr-positive Klebsiella pneumoniae SY26 harboring GyrA S83I, ParC S80I mutant, wild-type GyrB and qnrB genes by agar dilution method; format: functional; method in brief: as §2
Klebsiella pneumoniae [12] = test: Antimicrobial activity against aac(6')-Ib-cr-positive Klebsiella pneumoniae WH99T harboring qnrB gene by agar dilution method; format: functional
Method in brief: (§3)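 Transconjugants were made by conjugating a qnr/aac(6')-Ib-cr donor with azide-resistant E. coli J53. Selection used Trypticase soy agar with sodium azide 150 µg/ml and sulfamethoxazole 180 µg/ml. […] MICs were read by CLSI agar dilution (M7-A7) and interpreted per M100-S17.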

Klebsiella pneumoniae [13] = test: Antimicrobial activity against aac(6')-Ib-cr-positive Klebsiella pneumoniae JN132T harboring qnrB gene by agar dilution method; format: functional; method in brief: as §3
Citrobacter freundii [14] = test: Antimicrobial activity against aac(6')-Ib-cr-negative Citrobacter freundii JN64 harboring GyrA T83I, wild-type ParC, GyrB and qnrA genes by agar dilution method; format: functional; method in brief: as §1
Klebsiella pneumoniae [15] = test: Antimicrobial activity against aac(6')-Ib-cr-positive Klebsiella pneumoniae JN132 harboring GyrA S83I, ParC S80I mutant, wild-type GyrB and qnrB genes by agar dilution method; format: functional; method in brief: as §2
Klebsiella pneumoniae [16] = test: Antimicrobial activity against aac(6')-Ib-cr-positive Klebsiella pneumoniae JN41T harboring qnrB gene by agar dilution method; format: functional; method in brief: as §3
Citrobacter freundii [17] = test: Antimicrobial activity against aac(6')-Ib-cr-positive Citrobacter freundii PU55 harboring GyrA T83I, ParC S80I mutant, wild-type GyrB, qnrA genes by agar dilution method; format: functional; method in brief: as §1
Klebsiella pneumoniae [18] = test: Antimicrobial activity against aac(6')-Ib-cr-positive Klebsiella pneumoniae WH99 harboring wild-type GyrA, ParC, GyrB and qnrB genes by agar dilution method; format: functional; method in brief: as §2
Citrobacter freundii [19] = test: Antimicrobial activity against aac(6')-Ib-cr-positive Citrobacter freundii PU55T harboring wild-type GyrA, ParC, GyrB and qnrA genes by agar dilution method
Klebsiella pneumoniae [20] = test: Antimicrobial activity against aac(6')-Ib-cr-negative Klebsiella pneumoniae SY22T harboring qnrS gene by agar dilution method; format: functional; method in brief: as §1
Enterobacter cloacae [21] = test: Antimicrobial activity against aac(6')-Ib-cr-negative Enterobacter cloacae GZ51 harboring qnrA gene by agar dilution method; format: functional
Enterobacter cloacae [22] = test: Antimicrobial activity against aac(6')-Ib-cr-negative Enterobacter cloacae WH42 harboring wild-type GyrA, ParC, GyrB and qnrA genes by agar dilution method; format: functional
Citrobacter freundii [23] = test: Antimicrobial activity against aac(6')-Ib-cr-positive Citrobacter freundii TJ15T harboring wild-type GyrA, ParC, GyrB genes by agar dilution method; format: functional; method in brief: as §1
Enterobacter cloacae [24] = test: Antimicrobial activity against aac(6')-Ib-cr-negative Enterobacter cloacae GZ51T harboring qnrA gene by agar dilution method; format: functional
Enterobacter cloacae [25] = test: Antimicrobial activity against aac(6')-Ib-cr-negative Enterobacter cloacae GZ47T harboring qnrB gene by agar dilution method; format: functional
Citrobacter freundii [26] = test: Antimicrobial activity against aac(6')-Ib-cr-negative Citrobacter freundii JN64T harboring qnrA gene by agar dilution method; format: functional; method in brief: as §1
Enterobacter cloacae [27] = test: Antimicrobial activity against aac(6')-Ib-cr-positive Enterobacter cloacae FJ63T harboring qnrS gene by agar dilution method; format: functional
Enterobacter cloacae [28] = test: Antimicrobial activity against aac(6')-Ib-cr-negative Enterobacter cloacae GZ47 harboring qnrB and qnrS genes by agar dilution method; format: functional
Enterobacter cloacae [29] = test: Antimicrobial activity against aac(6')-Ib-cr-negative Enterobacter cloacae SH39 harboring GyrA S83I, ParC S80I mutant, wild-type GyrB and qnrA genes by agar dilution method; format: functional
Enterobacter cloacae [30] = test: Antimicrobial activity against aac(6')-Ib-cr-negative Enterobacter cloacae FJ61T harboring qnrS gene by agar dilution method; format: functional
Enterobacter cloacae [31] = test: Antimicrobial activity against aac(6')-Ib-cr-negative Enterobacter cloacae FJ67 harboring […] and qnrS genes by agar dilution method; format: functional
Enterobacter cloacae [32] = test: Antimicrobial activity against aac(6')-Ib-cr-negative Enterobacter cloacae FJ61 harboring GyrA S83I, GyrA D87A, ParC S80I mutant, wild-type GyrB and qnrS genes by agar dilution method; format: functional
Escherichia coli [33] = test: Antimicrobial activity against aac(6')-Ib-cr-negative Escherichia coli PU12 harboring GyrA S83L mutant, wild-type GyrB, ParC and qnrS genes by agar dilution method; format: functional; method in brief: as §1
Enterobacter cloacae [34] = test: Antimicrobial activity against aac(6')-Ib-cr-negative Enterobacter cloacae FJ67T harboring qnrS gene by agar dilution method; format: functional
Enterobacter cloacae [35] = test: Antimicrobial activity against aac(6')-Ib-cr-positive Enterobacter cloacae FJ63 harboring GyrA S83I, GyrA D87A, ParC S80I mutant, wild-type GyrB and qnrS genes by agar dilution method; format: functional
Enterobacter cloacae [36] = test: Antimicrobial activity against aac(6')-Ib-cr-negative Enterobacter cloacae SH39T harboring qnrA gene by agar dilution method; format: functional
Escherichia coli [37] = test: Antimicrobial activity against aac(6')-Ib-cr-positive Escherichia coli FJ3 harboring GyrA S83L, ParC S80R mutant, wild-type GyrB and qnrB genes by agar dilution method; format: functional; method in brief: as §1
Escherichia coli [38] = test: Antimicrobial activity against aac(6')-Ib-cr-negative Escherichia coli PU12T harboring wild-type GyrA, GyrB, ParC and qnrS genes by agar dilution method; format: functional; method in brief: as §1
Enterobacter cloacae [39] = test: Antimicrobial activity against aac(6')-Ib-cr-negative Enterobacter cloacae WH42T harboring qnrA gene by agar dilution method; format: functional
Escherichia coli [40] = test: Antimicrobial activity against aac(6')-Ib-cr-positive Escherichia coli FJ3T harboring wild-type GyrA, ParC, GyrB and qnrB genes by agar dilution method

Row | Compound | MIC (Citrobacter freundii [1]) | MIC (Klebsiella pneumoniae [2]) | MIC (Klebsiella pneumoniae [3]) | MIC (Klebsiella pneumoniae [4]) | MIC (Citrobacter freundii [6]) | MIC (Citrobacter freundii [7]) | MIC (Citrobacter freundii [8]) | MIC (Citrobacter freundii [9]) | MIC (Klebsiella pneumoniae [10]) | MIC (Klebsiella pneumoniae [11]) | MIC (Klebsiella pneumoniae [12]) | MIC (Klebsiella pneumoniae [13]) | MIC (Citrobacter freundii [14]) | MIC (Klebsiella pneumoniae [15]) | MIC (Klebsiella pneumoniae [16]) | MIC (Citrobacter freundii [17]) | MIC (Klebsiella pneumoniae [18]) | MIC (Klebsiella pneumoniae [20]) | MIC (Enterobacter cloacae [21]) | MIC (Enterobacter cloacae [22]) | further results
1 | O=C(O)c1cn(C2CC2)c2cc(N3CCNCC3)c(F)cc2c1=O [CIPROFLOXACIN] | 4 µg/mL (≈ 12.1 µM) | 0.5 µg/mL (≈ 1.51 µM) | > 32 µg/mL | > 32 µg/mL | 1 µg/mL (≈ 3.02 µM) | 16 µg/mL (≈ 48.3 µM) | > 32 µg/mL | 0.5 µg/mL (≈ 1.51 µM) | > 32 µg/mL | > 32 µg/mL | 1 µg/mL (≈ 3.02 µM) | 1 µg/mL (≈ 3.02 µM) | 8 µg/mL (≈ 24.1 µM) | > 32 µg/mL | 0.5 µg/mL (≈ 1.51 µM) | > 32 µg/mL | 2 µg/mL (≈ 6.04 µM) | 0.5 µg/mL (≈ 1.51 µM) | – | – | MIC (Klebsiella pneumoniae [5]): 1 µg/mL (≈ 3.02 µM); MIC (Citrobacter freundii [19]): 1 µg/mL (≈ 3.02 µM)
2 | GENTAMICIN | 64 µg/mL | > 256 µg/mL | 1 µg/mL | 1 µg/mL | 1 µg/mL | 256 µg/mL | 1 µg/mL | 16 µg/mL | 128 µg/mL | > 256 µg/mL | 128 µg/mL | > 256 µg/mL | > 256 µg/mL | > 256 µg/mL | 1 µg/mL | 1 µg/mL | 128 µg/mL | 32 µg/mL | > 256 µg/mL | 16 µg/mL | MIC (Citrobacter freundii [23]): 1 µg/mL; MIC (Enterobacter cloacae [24]): > 256 µg/mL; MIC (Enterobacter cloacae [25]): 128 µg/mL; MIC (Citrobacter freundii [26]): > 256 µg/mL; MIC (Enterobacter cloacae [27]): > 256 µg/mL; MIC (Enterobacter cloacae [28]): 256 µg/mL; MIC (Enterobacter cloacae [29]): 8 µg/mL; MIC (Enterobacter cloacae [30]): 1 µg/mL; MIC (Enterobacter cloacae [31]): 2 µg/mL; MIC (Enterobacter cloacae [32]): 128 µg/mL; MIC (Escherichia coli [33]): 2 µg/mL; MIC (Enterobacter cloacae [34]): 1 µg/mL; MIC (Enterobacter cloacae [35]): > 256 µg/mL; MIC (Enterobacter cloacae [36]): 4 µg/mL; MIC (Escherichia coli [37]): 128 µg/mL; MIC (Escherichia coli [38]): 1 µg/mL; MIC (Enterobacter cloacae [39]): 8 µg/mL
3 | CC(C)(O/N=C(\C(=O)N[C@@H]1C(=O)N2C(C(=O)[O-])=C(C[n+]3ccccc3)CS[C@H]12)c1csc(N)n1)C(=O)O [CEFTAZIDIME] | 16 µg/mL (≈ 29.3 µM) | 16 µg/mL (≈ 29.3 µM) | 2 µg/mL (≈ 3.66 µM) | 256 µg/mL (≈ 468 µM) | 1 µg/mL (≈ 1.83 µM) | 4 µg/mL (≈ 7.32 µM) | 64 µg/mL (≈ 117 µM) | – | 4 µg/mL (≈ 7.32 µM) | 256 µg/mL (≈ 468 µM) | 4 µg/mL (≈ 7.32 µM) | 32 µg/mL (≈ 58.5 µM) | 64 µg/mL (≈ 117 µM) | 32 µg/mL (≈ 58.5 µM) | 1 µg/mL (≈ 1.83 µM) | 64 µg/mL (≈ 117 µM) | 16 µg/mL (≈ 29.3 µM) | 1 µg/mL (≈ 1.83 µM) | 64 µg/mL (≈ 117 µM) | 256 µg/mL (≈ 468 µM) | MIC (Citrobacter freundii [23]): 2 µg/mL (≈ 3.66 µM); MIC (Enterobacter cloacae [24]): 32 µg/mL (≈ 58.5 µM); MIC (Escherichia coli [40]): 2 µg/mL (≈ 3.66 µM); MIC (Enterobacter cloacae [25]): 2 µg/mL (≈ 3.66 µM); MIC (Citrobacter freundii [26]): 2 µg/mL (≈ 3.66 µM); MIC (Enterobacter cloacae [27]): 4 µg/mL (≈ 7.32 µM); MIC (Enterobacter cloacae [28]): 128 µg/mL (≈ 234 µM); MIC (Enterobacter cloacae [29]): 2 µg/mL (≈ 3.66 µM); MIC (Enterobacter cloacae [31]): 4 µg/mL (≈ 7.32 µM); MIC (Enterobacter cloacae [32]): 16 µg/mL (≈ 29.3 µM); MIC (Escherichia coli [33]): 4 µg/mL (≈ 7.32 µM); MIC (Enterobacter cloacae [34]): 4 µg/mL (≈ 7.32 µM); MIC (Enterobacter cloacae [35]): 128 µg/mL (≈ 234 µM); MIC (Escherichia coli [37]): 4 µg/mL (≈ 7.32 µM); MIC (Escherichia coli [38]): 1 µg/mL (≈ 1.83 µM); MIC (Enterobacter cloacae [39]): 16 µg/mL (≈ 29.3 µM)
